# Tests used:
# P388 = experiment: Cytotoxic activity against murine P388 leukemia cells; format: functional, cell-based; details: Mus musculus
# Mus musculus [1] = experiment: Ratio of median survival time of treated mice (T) to that of median survival time of controls (C) in mice infected with p388 cells (in vivo) at a dose of 3.13 mg/kg; format: functional
# Method in brief: (§1)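 BDF1 mice implanted ip with 0.1 mL diluted ascites fluid carrying 10⁶ P388 leukemia cells. Dosing ip on days 1 and 5 after implantation. Test compounds were suspended in 0.4% CMC, and reference drugs were dissolved and diluted in distilled water. Seven mice per group. T/C (%) = median survival time of treated group / median survival time of control group × 100.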
# Mus musculus [2] = experiment: Ratio of median survival time of treated mice (T) to that of median survival time of controls (C) in mice infected with p388 cells (in vivo) at a dose of 12.5 mg/kg; format: functional; method in brief: as §1
# [3] = Solubility at pH 7.2; format: physicochemical; details: buffer
# Method in brief: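 Water solubility measured in pH 7.2 phosphate buffer, reported in mg/mL.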
# Mus musculus [4] = experiment: Ratio of median survival time of treated mice (T) to that of median survival time of controls (C) in mice infected with p388 cells (in vivo) at a dose of 50 mg/kg; format: functional; method in brief: as §1
# PANC-1 = experiment: Cytotoxic activity against human tumor PANC-1 pancreas cells; format: functional, cell-based
# Method in brief: (§2)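 Hs746T and PANC-1 cells kept in Dulbecco's modified Eagle's medium with 10% FBS. Seeded at (1-2) × 10⁴ cells/mL, 24 h preincubation, then graded compound concentrations for 72 h at 37 °C in 5% CO₂. MTT (5 mg/mL solution) added for 4 h, formazan taken up in DMSO, read at 570/690 nm. IC50 is 50% absorbance reduction relative to control. At least two independent experiments averaged.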
# SBC-3 = experiment: Cytotoxic activity against human tumor SBC-3 lung cells; format: functional, cell-based
# Method in brief: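 SBC-3 cells cultured in RPMI 1640 plus 10% FBS. Plated at (1-2) × 10⁴ cells/mL, preincubated 24 h, then compound at various concentrations for 72 h at 37 °C in 5% CO₂. MTT solution (5 mg/mL) for 4 h, DMSO solubilization, absorbance 570 nm with 690 nm reference. IC50 is the dose halving absorbance vs control. Mean of at least two independent runs.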
# Mus musculus [5] = experiment: Ratio of median survival time of treated mice (T) to that of median survival time of controls (C) in mice infected with p388 cells (in vivo) at a dose of 1.56 mg/kg; format: functional; method in brief: as §1
# Mus musculus [6] = experiment: Ratio of median survival time of treated mice (T) to that of median survival time of controls (C) in mice infected with p388 cells (in vivo) at a dose of 0.78 mg/kg; format: functional; method in brief: as §1
# Hs746T = experiment: Cytotoxic activity against human tumor Hs 746.T stomach cells; format: functional, cell-based; method in brief: as §2
# HL-60 = experiment: Cytotoxic activity against human tumor HL-60 leukemia cells; format: functional, cell-based
# Method in brief: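 HL-60 cells grown in RPMI 1640 with 20% FBS. Seeded at (1-2) × 10⁴ cells/mL, preincubated 24 h, then exposed to a range of compound concentrations for 72 h at 37 °C in 5% CO₂. Read by MTT (5 mg/mL solution, 4 h), formazan dissolved in DMSO, absorbance 570 nm/690 nm. IC50 is the concentration giving 50% absorbance reduction vs control. Mean of at least two independent experiments.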
# SCaBER = experiment: Cytotoxic activity against human tumor SCaBER bladder cells; format: functional, cell-based
# Method in brief: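 SCaBER cells maintained in EMEM with 10% FBS and nonessential amino acids. Seeded at (1-2) × 10⁴ cells/mL, 24 h preincubation, then 72 h compound exposure at various concentrations at 37 °C in 5% CO₂. MTT (5 mg/mL) for 4 h, then DMSO, read at 570/690 nm. IC50 is 50% absorbance drop vs control. At least two independent experiments averaged.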
# Mus musculus [7] = experiment: Ratio of median survival time of treated mice (T) to that of median survival time of controls (C) in mice infected with p388 cells (in vivo) at a dose of 6.25 mg/kg; format: functional; method in brief: as §1
# SK-OV-3 = experiment: Cytotoxic activity against human tumor SK-OV-3 ovary cells; format: functional, cell-based; details: SK-OV-3, Female gonad
# Method in brief: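 SKOV3 cells grown in RPMI 1640 with 10% heat-inactivated FBS. Cells at (1-2) × 10⁴ cells/mL, preincubated 24 h, treated with graded concentrations for 72 h at 37 °C in 5% CO₂. MTT readout (5 mg/mL, 4 h), formazan in DMSO, absorbance 570 nm/690 nm. IC50 is the concentration for 50% absorbance reduction vs control. Mean of at least two independent experiments.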
# Mus musculus [8] = experiment: Ratio of median survival time of treated mice (T) to that of median survival time of controls (C) in mice infected with p388 cells (in vivo) at a dose of 25 mg/kg; format: functional; method in brief: as §1
smiles,measurement,setting,value
Cl.NC1CCN(c2nc3c(cc2Cl)c(=O)c(C(=O)O)cn3-c2nccs2)C1 (stereo unspecified),IC50,P388,0.227 µg/mL
CN[C@H]1CN(c2ccc3c(=O)c(C(=O)O)cn(-c4nccs4)c3n2)C[C@@H]1SC.Cl,IC50,P388,0.02 µg/mL
Cl.NC1CCN(c2ccc3c(=O)c(C(=O)O)cn(-c4nccs4)c3n2)C1 (stereo unspecified),T/C,Mus musculus [1],188%
same,T/C,Mus musculus [2],275%
same,solubility,[3],6.9 µg/mL
same,IC50,P388,0.01 µg/mL
same,T/C,Mus musculus [4],125%
Cl.NC1CCN(c2cc(C(F)(F)F)c3c(=O)c(C(=O)O)cn(-c4nccs4)c3n2)C1 (stereo unspecified),IC50,P388,0.098 µg/mL
COc1cc([C@@H]2c3cc4c(cc3[C@@H](O[C@@H]3O[C@@H]5CO[C@@H](C)O[C@H]5[C@H](O)[C@H]3O)[C@H]3COC(=O)[C@H]23)OCO4)cc(OC)c1O [ETOPOSIDE],IC50,PANC-1,1.6 µg/mL
same,IC50,SBC-3,0.0676 µg/mL
same,T/C,Mus musculus [1],175%
same,T/C,Mus musculus [5],150%
same,T/C,Mus musculus [6],138%
same,IC50,Hs746T,3.29 µg/mL
same,IC50,HL-60,0.15 µg/mL
same,IC50,SCaBER,0.276 µg/mL
same,T/C,Mus musculus [2],250%
same,T/C,Mus musculus [7],200%
same,IC50,SK-OV-3,1.06 µg/mL
same,T/C,Mus musculus [4],>375%
same,T/C,Mus musculus [8],>375%
CN[C@H]1CN(c2ccc3c(=O)c(C(=O)O)cn(-c4nccs4)c3n2)C[C@@H]1OC.Cl,T/C,Mus musculus [1],200%
same,T/C,Mus musculus [6],150%
same,T/C,Mus musculus [2],250%
same,solubility,[3],20100 µg/mL
same,T/C,Mus musculus [7],225%
same,IC50,P388,0.01 µg/mL
same,T/C,Mus musculus [4],>375%
same,T/C,Mus musculus [8],300%
O=C(O)c1cn(-c2nccs2)c2nc(-c3cc[nH]n3)ccc2c1=O,IC50,P388,4.34 µg/mL
COc1ccccc1N1CCN(c2ccc3c(=O)c(C(=O)O)cn(-c4nccs4)c3n2)CC1.Cl,IC50,P388,> 1 µg/mL
CNC1CN(c2ccc3c(=O)c(C(=O)O)cn(-c4nccs4)c3n2)C1.Cl,IC50,P388,0.024 µg/mL
CN[C@@H]1CN(c2ccc3c(=O)c(C(=O)O)cn(-c4nccs4)c3n2)[C@H]1C.Cl,IC50,P388,0.041 µg/mL
CO[C@H]1CN(c2ccc3c(=O)c(C(=O)O)cn(-c4nccs4)c3n2)C[C@@H]1N.Cl,T/C,Mus musculus [1],163%
same,T/C,Mus musculus [2],238%
same,solubility,[3],47 µg/mL
same,IC50,P388,0.018 µg/mL
same,T/C,Mus musculus [4],338%
C[C@H]1CN(c2ccc3c(=O)c(C(=O)O)cn(-c4nccs4)c3n2)C[C@@H]1N.Cl,T/C,Mus musculus [1],175%
same,T/C,Mus musculus [2],200%
same,solubility,[3],17 µg/mL
same,IC50,P388,0.0096 µg/mL
same,T/C,Mus musculus [4],288%
C[C@H]1CN(c2ccc3c(=O)c(C(=O)O)cn(-c4nccs4)c3n2)C[C@]1(C)N.Cl,IC50,P388,0.02 µg/mL
C[C@H]1[C@H](N)CCN1c1ccc2c(=O)c(C(=O)O)cn(-c3nccs3)c2n1.Cl,IC50,P388,0.094 µg/mL
Cl.Nc1cc2c(=O)c(C(=O)O)cn(-c3nccs3)c2nc1N1CCC(N)C1 (stereo unspecified),IC50,P388,1.01 µg/mL
Cl.O=C(O)c1cn(-c2nccs2)c2nc(N3C[C@@H]4CCCN[C@@H]4C3)ccc2c1=O,IC50,P388,0.017 µg/mL
CNC1CCCN(c2ccc3c(=O)c(C(=O)O)cn(-c4nccs4)c3n2)C1.Cl (stereo unspecified),IC50,P388,0.52 µg/mL
Cl.N[C@H]1CN(c2ccc3c(=O)c(C(=O)O)cn(-c4nccs4)c3n2)C[C@@H]1CCl,IC50,P388,0.024 µg/mL
C=Cc1ccc2c(=O)c(C(=O)O)cn(-c3nccs3)c2n1,IC50,P388,> 1 µg/mL
Cl.NC1CCN(c2nc3c(cc2O)c(=O)c(C(=O)O)cn3-c2nccs2)C1 (stereo unspecified),IC50,P388,4.31 µg/mL
CNC1(C)CCN(c2ccc3c(=O)c(C(=O)O)cn(-c4nccs4)c3n2)C1.Cl (stereo unspecified),T/C,Mus musculus [1],163%
same,T/C,Mus musculus [2],225%
same,solubility,[3],7.2 µg/mL
same,IC50,P388,0.018 µg/mL
same,T/C,Mus musculus [4],113%
